Data on nine molecules can be found in paper PMC12580983 (RSC Advances, 2025).

For assay [1], the system named is A549 cells. Description: MTT cell viability assay, A549. The assay is classed as cell-based, Human. The settings on record: IC50 Vero cells / IC50 A549 cells.
Assay [2] concerns P. falciparum (Pf3D7). The assay is described as follows: Parasitemia and suppression of Pf3D7 culture after 72 h of treatment. The settings on record: for percentage suppression of parasitemia: concentration not given. It is filed as cell-based, Plasmodium falciparum.
For assay [3], the system named is P. falciparum (Pf3D7). The assay is described as follows: SYBR green I fluorescence antiplasmodial assay. It is filed as cell-based, Plasmodium falciparum. The conditions noted are these: for selectivity index (SI) towards Pf3D7: antimalarial selectivity, way of calculation not stated. The essentials:
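Chloroquine-sensitive P. falciparum 3D7 was grown in O+ human erythrocytes (4% haematocrit) in RPMI 1640 with 25 mM HEPES and 0.5% Albumax I, at 37 °C under 5% O2/5% CO2/90% N2. Sorbitol-synchronised rings (2% haematocrit, 1% parasitaemia) got increasing concentrations in water. SYBR Green I was read after 0.08% Triton X-100, 1 h at 37 °C in the dark (ex 485/em 530 nm), chloroquine-well counts subtracted. IC50 came from dose–response curves.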

≈ marks a conversion by molar mass, not a printed value.

On to `C/C(=N/NC(=O)c1cn(-c2ccccc2)nc1-c1ccc(F)cc1)c1c(O)cc(C)oc1=O` [3a, (Z)-3-(4-fluorophenyl)-N′-(1-(4-hydroxy-6-methyl-2-oxo-2H-pyran-3-yl)ethylidene)-1-phenyl-1H-pyrazole-4-carbohydrazide], for which, in assay [1], the “Selectivity Index (SI)” value is 2.78. In addition, in assay [2] (12.5 μg mL^−1, 72 h), the “% Parasitemia” value is 93.33% and the “% Suppression” value is reported as 6.67%. The “% Parasitemia” value in assay [2] (100 μg mL^−1, 72 h) came out at 2.95%. Further, in assay [2], the “percentage suppression of parasitemia” value stood at 97%.

For the molecule `C/C(=N/NC(=O)c1cn(-c2ccccc2)nc1-c1ccc(Cl)cc1)c1c(O)cc(C)oc1=O` [3b, (Z)-3-(4-chlorophenyl)-N′-(1-(4-hydroxy-6-methyl-2-oxo-2H-pyran-3-yl)ethylidene)-1-phenyl-1H-pyrazole-4-carbohydrazide], the “Selectivity Index (SI)” value in assay [1] was found to be 3.25. For the same molecule, in assay [2] (12.5 μg mL^−1, 72 h), the “% Parasitemia” value was determined as 68.38% and the “% Suppression” value turned out to be 31.62%. For the same molecule, in assay [2] (100 μg mL^−1, 72 h), the “% Parasitemia” value turned out to be 62.57% and the “% Suppression” value was determined as 37.43%.

For the molecule `C/C(=N/NC(=O)c1cn(-c2ccccc2)nc1-c1ccc(Br)cc1)c1c(O)cc(C)oc1=O` [3c, (Z)-3-(4-bromophenyl)-N′-(1-(4-hydroxy-6-methyl-2-oxo-2H-pyran-3-yl)ethylidene)-1-phenyl-1H-pyrazole-4-carbohydrazide], the “% Parasitemia” value was found to be 52.90% in assay [2] (12.5 μg mL^−1, 72 h) and 5.81% in assay [2] (100 μg mL^−1, 72 h). Moreover, the “% Suppression” value in assay [2] (12.5 μg mL^−1, 72 h) is recorded as 47.10%; in assay [2] (100 μg mL^−1, 72 h) it was 94.19%.

Turning to `C/C(=N/NC(=O)c1cn(-c2ccccc2)nc1-c1ccc(C)cc1)c1c(O)cc(C)oc1=O` [3d, (Z)-3-(4-methylphenyl)-N′-(1-(4-hydroxy-6-methyl-2-oxo-2H-pyran-3-yl)ethylidene)-1-phenyl-1H-pyrazole-4-carbohydrazide], the IC50 (in general, the concentration that inhibits the measured activity by half) in assay [3] (Plasmodium falciparum, 72 h, read-out: IC50 µM Pf3D7) was 5.2 µg/mL (≈ 11.8 µM). For the same molecule, the “selectivity index (SI) towards Pf3D7” value in assay [3] was 18.38. For the same molecule, the “% Parasitemia” value in assay [2] (12.5 μg mL^−1, 72 h) was determined as 42.19%; in assay [2] (100 μg mL^−1, 72 h), 2.47%. Moreover, in assay [2] (12.5 μg mL^−1, 72 h), the “% Suppression” value came out at 57.81%. Besides, the “percentage suppression of parasitemia” value in assay [2] worked out at 97%.

Turning to `C/C(=N/NC(=O)c1cn(-c2ccccc2)nc1-c1ccccc1)c1c(O)cc(C)oc1=O` [3e, (Z)-N′-(1-(4-hydroxy-6-methyl-2-oxo-2H-pyran-3-yl)ethylidene)-1,3-diphenyl-1H-pyrazole-4-carbohydrazide], the “Selectivity Index (SI)” value in assay [1] is recorded as 4.56. Besides, the “selectivity index (SI) towards Pf3D7” value in assay [3] is reported as 9.48. In addition, in assay [2] (12.5 μg mL^−1, 72 h), the “% Parasitemia” value came to 73.81% and the “% Suppression” value was determined as 26.19%. Moreover, in assay [2] (100 μg mL^−1, 72 h), the “% Parasitemia” value stood at 37.62% and the “% Suppression” value was found to be 62.38%.

As to `CCN(CC)CCCC(C)Nc1ccnc2cc(Cl)ccc12` (stereo not drawn) [CQ, Chloroquine, reference compound], in assay [2] (12.5 μg mL^−1, 72 h), the “% Parasitemia” value was 0.95% and the “% Suppression” value was determined as 99.05%. Also, in assay [2] (100 μg mL^−1, 72 h), the “% Parasitemia” value came out at 0.95% and the “% Suppression” value was found to be 99.05%.

For the molecule `N.N.O=C([O-])C1(C(=O)[O-])CCC1.[Pt+2]` [Carboplatin, reference compound], in assay [1], the “Selectivity Index (SI)” value was 2.57.

`N.N.[Cl][Pt][Cl]` [Cisplatin, reference compound]: in assay [1], the “Selectivity Index (SI)” value worked out at 1.35.

Take `C[C@@H]1C[C@H]2[C@@H]3CCC4=CC(=O)C=C[C@]4(C)[C@@]3(F)[C@@H](O)C[C@]2(C)[C@@]1(O)C(=O)CO` [Dexamethasone, reference compound]: the “Selectivity Index (SI)” value in assay [1] stood at 0.23.
